Measured values collected from several papers.
ABL1 T315I non-phosphorylated: Tyrosine-protein kinase ABL1, non-phosphorylated (ABL1, Homo sapiens, UniProt P00519, T315I)
ABL1 E255K phosphorylated: Tyrosine-protein kinase ABL1, phosphorylated (ABL1, Homo sapiens, UniProt P00519, E255K)
ABL1 phosphorylated: Tyrosine-protein kinase ABL1, phosphorylated (ABL1, Homo sapiens, UniProt P00519)
ABL1 F317I non-phosphorylated: Tyrosine-protein kinase ABL1, non-phosphorylated (ABL1, Homo sapiens, UniProt P00519, F317I)
ABL1 T315I phosphorylated: Tyrosine-protein kinase ABL1, phosphorylated (ABL1, Homo sapiens, UniProt P00519, T315I)
ABL1 F317L non-phosphorylated: Tyrosine-protein kinase ABL1, non-phosphorylated (ABL1, Homo sapiens, UniProt P00519, F317L)
ABL1 Y253F: Tyrosine-protein kinase ABL1 (ABL1, Homo sapiens, UniProt P00519, Y253F)
ABL1 Q252H phosphorylated: Tyrosine-protein kinase ABL1, phosphorylated (ABL1, Homo sapiens, UniProt P00519, Q252H)
ABL1 F317L phosphorylated: Tyrosine-protein kinase ABL1, phosphorylated (ABL1, Homo sapiens, UniProt P00519, F317L)
ABL1 F317I phosphorylated: Tyrosine-protein kinase ABL1, phosphorylated (ABL1, Homo sapiens, UniProt P00519, F317I)
ABL1 non-phosphorylated: Tyrosine-protein kinase ABL1, non-phosphorylated (ABL1, Homo sapiens, UniProt P00519)
ABL1 Q252H non-phosphorylated: Tyrosine-protein kinase ABL1, non-phosphorylated (ABL1, Homo sapiens, UniProt P00519, Q252H)
ABL1 H396P phosphorylated: Tyrosine-protein kinase ABL1, phosphorylated (ABL1, Homo sapiens, UniProt P00519, H396P)

For `COc1cnc(Nc2cccc(S(N)(=O)=O)c2)nc1N1CCN(c2ccccc2)CC1`, the remaining binding was 89% (ABL1 T315I non-phosphorylated; binding, competition with immobilised ligand; 1 µM).
With `CC(C)(C)c1ccc(-c2nc(CBr)nn2-c2cccc(O)c2)cc1` the remaining binding was 74% (ABL1 E255K phosphorylated; cell-free assay, competition with immobilised ligand; 10 µM).
With `CN1CCN(c2ccc(Nc3nccc(-c4ccccc4)n3)cc2C(F)(F)F)CC1` the remaining binding was 66% (Tyrosine-protein kinase ABL1 (ABL1, Homo sapiens, UniProt P00519, F317L); binding; 10 µM).
`N[C@H]1CCN(c2nccc(-c3cnn4ncccc34)n2)C1` has a remaining binding of 88% (ABL1 phosphorylated; binding; 1 µM).
The remaining binding of `CN(C(=O)c1ccccc1)c1cc(N(C)c2ccc3c(c2)CCc2ccc(C(=O)NCCN4CCOCC4)cc2C3=O)ccc1F` is reported as 79% (ABL1 F317I non-phosphorylated; binding, competition with immobilised ligand; 1 µM).
For `COC(=O)Nc1nc2ccc(C(=O)c3ccccc3)cc2[nH]1`, the remaining binding was 3.2% (ABL1 T315I phosphorylated; cell-free assay, competition with immobilised ligand; 10 µM).
`O=C(c1ccc(Nc2ncc(Cl)c(-c3ccc(Cl)s3)n2)cc1)N1CCC(N2CCCC2)CC1` gave a remaining binding of 65% (ABL1 F317L non-phosphorylated; binding, competition with immobilised ligand; 1 µM).
With `F[C@@H]1CCN(c2nccc(-c3cnn4ncccc34)n2)C1` the remaining binding was 79% (ABL1 phosphorylated; binding; 1 µM).
The remaining binding of `CO[C@H]1CC[C@H](CNc2ccc(S(=O)(=O)NC(=O)c3ccc(N4CCN(CC5=C(c6ccc(Cl)cc6)CC(C)(C)CC5)CC4)cc3Oc3cnc4[nH]ccc4c3)cc2[N+](=O)[O-])CC1` is reported as 74% (ABL1 E255K phosphorylated; binding, competition with immobilised ligand; 1 µM).
For `CN(CCCC(F)(F)F)c1nccc(-c2cnn3ncccc23)n1`, the remaining binding was 89% (ABL1 Y253F; binding; 1 µM).
The remaining binding of `COc1cc(-c2cn(C3CCc4c(F)cccc4N(CC(F)(F)F)C3=O)nn2)ccc1-n1cnc(C)c1` (centres unmarked) is reported as 100% (ABL1 Q252H phosphorylated; cell-free assay, competition with immobilised ligand; 1 µM).
The remaining binding of `CCN1CCN(Cc2ccc(C(=O)Nc3ccc(C)c(Oc4ccc5c(c4)CC(=O)N5)c3)cc2C(F)(F)F)CC1` is reported as 9.6% (ABL1 F317L phosphorylated; binding, competition with immobilised ligand; 1 µM).
With `COc1ncc2cc3ccccc3nc2c1C#N` the remaining binding was 99% (ABL1 Q252H phosphorylated; cell-free assay, competition with immobilised ligand; 5 µM).
`C=CC(=O)N1CCC(C(=O)NCC(=O)N2CCN(c3nc(-c4cnc(N)nc4C(F)F)nc(N4CCOCC4)n3)CC2)CC1` has a remaining binding of 94% (ABL1 F317I phosphorylated; binding, competition with immobilised ligand; 1 µM).
The remaining binding of `Cc1noc([C@H]2C[C@@H](c3ccc(C(F)(F)F)cc3)CN(C(=O)N3CCS(=O)(=O)C3)C2)n1` is reported as 100% (ABL1 T315I non-phosphorylated; cell-free assay, competition with immobilised ligand; 1 µM).
With `CN(c1nccc(-c2cnn3ncccc23)n1)C1CC1` the remaining binding was 100% (ABL1 Y253F; binding; 1 µM).
`COc1cccc(CNC(=O)c2nc3scc(COCc4ccc(C(=O)O)cc4)c3c(=O)[nH]2)c1` has a remaining binding of 87.2% (ABL1 F317L phosphorylated; cell-free assay, competition with immobilised ligand; 1 µM).
With `COc1cnc(Nc2cccc(S(N)(=O)=O)c2)nc1N1CCN(c2ccccc2)C(=O)C1` the remaining binding was 89% (ABL1 F317I non-phosphorylated; binding, competition with immobilised ligand; 1 µM).
`CN(C)c1nccc(-c2cnc3ncccn23)n1` has a remaining binding of 42% (Tyrosine-protein kinase ABL1 (ABL1, Homo sapiens, UniProt P00519, E255K); binding; 1 µM).
The remaining binding of `CN(C)c1ncnc(-c2ccc3nc(Nc4cc(CN5CCN(C(=O)CC(F)(F)F)CC5)ccn4)[nH]c3c2)c1Cl` is reported as 49% (ABL1 E255K phosphorylated; binding, competition with immobilised ligand; 1 µM).
The remaining binding of `CN(C)c1ncc(F)c(-c2cnn3ncccc23)n1` is reported as 89% (ABL1 non-phosphorylated; binding, competition with immobilised ligand; 1 µM).
The remaining binding of `O=C(c1ccc(Nc2nccc(-c3cc4ccccc4s3)n2)cc1)N1CCC(N2CCCC2)CC1` is reported as 78% (ABL1 F317L non-phosphorylated; binding, competition with immobilised ligand; 1 µM).
For `CC(C)(O)c1cncc(-c2nc3ccc(F)cc3n2C2CC2)c1`, the remaining binding was 89% (ABL1 Q252H non-phosphorylated; cell-free assay, competition with immobilised ligand; 1 µM).
The remaining binding of `O=C(NCCCN1CCOCC1)c1ccc(Nc2nccc(-c3cc4ccccc4s3)n2)cc1` is reported as 24% (Tyrosine-protein kinase ABL1, non-phosphorylated (ABL1, Homo sapiens, UniProt P00519, H396P); binding, competition with immobilised ligand; 1 µM).
With `O=C(NCC1CCOCC1)c1n[nH]cc1NC(=O)c1c(F)cccc1F` the remaining binding was 84% (ABL1 F317I phosphorylated; binding, competition with immobilised ligand; 1 µM).
For `c1cncc(-c2cccc(Nc3nccc(NC4CCCCC4)n3)c2)c1`, the remaining binding was 35% (ABL1 non-phosphorylated; binding, competition with immobilised ligand; 10 µM).
The remaining binding of `Nc1ncc2c(n1)-c1c([nH]c3ccc(C#CC4CC4)cc13)CCCC2` is reported as 93% (ABL1 H396P phosphorylated; binding, competition with immobilised ligand; 1 µM).
`C[C@@H]1CCN(c2nccc(-c3cnn4ncccc34)n2)C1` has a remaining binding of 79% (Tyrosine-protein kinase ABL1 (ABL1, Homo sapiens, UniProt P00519, H396P); binding; 1 µM).
For `C[C@@H](c1ccc(-n2cnc3c(N)ncnc32)cc1)N1CCc2nn(C)c(Cc3ccccc3)c2C1=O`, the remaining binding was 78% (ABL1 T315I phosphorylated; binding, competition with immobilised ligand; 0.1 µM).
With `O=C(c1ccc(Nc2ncc(Cl)c(-c3cc4ccccc4s3)n2)cc1)N1CCC(N2CCCC2)CC1` the remaining binding was 26% (ABL1 phosphorylated; binding, competition with immobilised ligand; 1 µM).
The remaining binding of `CC(=O)N1CCC(c2ccc(C(=O)NC3=NCCN3)cc2C(F)(F)F)CC1` is reported as 95% (ABL1 F317L phosphorylated; cell-free assay, competition with immobilised ligand; 1 µM).
The remaining binding of `O=C(NCCCN1CCOCC1)c1ccc(Nc2ncc(Cl)c(-c3ccc(Cl)s3)n2)cc1` is reported as 11% (ABL1 Q252H non-phosphorylated; binding, competition with immobilised ligand; 1 µM).
`CNC(=O)[C@@H]1CC[C@@H](n2c(-c3ccc4cnccc4c3)nc3ccc(C(=O)NCc4cccc(C(N)=O)c4)cc32)C1` has a remaining binding of 100% (ABL1 H396P phosphorylated; binding, competition with immobilised ligand; 1 µM).
For `Cc1cnc(Nc2ccc(C(=O)N3CCC(N4CCCC4)CC3)cc2)nc1-c1cc2ccccc2s1`, the remaining binding was 59% (ABL1 F317L non-phosphorylated; binding, competition with immobilised ligand; 1 µM).
The remaining binding of `O=C(Nc1c[nH]nc1C(=O)NC1CCNCC1)c1cc(F)cc(F)c1` is reported as 100% (ABL1 Q252H non-phosphorylated; binding, competition with immobilised ligand; 1 µM).
